What was measured:
Assay type in all cases: functional
Malme-3M = experiment: Cytotoxicity against human MALME-3M cells at 10^-5 M after 48 hrs by SRB assay; details: read-out: GI
SR [1] = experiment: Cytotoxicity against human SR cells at 10^-7 M after 48 hrs by SRB assay; details: read-out: GI
SR [2] = experiment: Cytotoxicity against human SR cells at 10^-6 M after 48 hrs by SRB assay; details: read-out: GI
BT-549 = experiment: Cytotoxicity against human BT549 cells at 10^-8 M after 48 hrs by SRB assay; details: BT-549, 48 h, read-out: GI
[3] = Cytotoxicity against human Hs578T cells at 10^-8 M after 48 hrs by SRB assay; details: Hs-578T, read-out: GI
NCI/ADR-RES = experiment: Cytotoxicity against human NCI/ADR-RES cells at 10^-8 M after 48 hrs by SRB assay; details: read-out: GI
TK-10 [4] = experiment: Cytotoxicity against human TK10 cells at 10^-8 M after 48 hrs by SRB assay; details: TK-10, 48 h, read-out: GI
RXF 393 = experiment: Cytotoxicity against human RXF393 cells at 10^-8 M after 48 hrs by SRB assay; details: RXF 393, 48 h, read-out: GI
SN12C = experiment: Cytotoxicity against human SN12C cells at 10^-8 M after 48 hrs by SRB assay; details: read-out: GI
ACHN = experiment: Cytotoxicity against human ACHN cells at 10^-8 M after 48 hrs by SRB assay; details: read-out: GI
IGROV-1 = experiment: Cytotoxicity against human IGROV1 cells at 10^-8 M after 48 hrs by SRB assay; details: IGROV-1, 48 h, read-out: GI
UACC-62 = experiment: Cytotoxicity against human UACC62 cells at 10^-8 M after 48 hrs by SRB assay; details: UACC-62, 48 h, read-out: GI
[5] = Cytotoxicity against human UACC257 cells at 10^-8 M after 48 hrs by SRB assay; details: UACC-257, 48 h, read-out: GI
SK-MEL-28 = experiment: Cytotoxicity against human SK-MEL-28 cells at 10^-8 M after 48 hrs by SRB assay; details: SK-MEL-28, 48 h, read-out: GI
LOX IMVI [6] = experiment: Cytotoxicity against human LOXIMVI cells at 10^-8 M after 48 hrs by SRB assay; details: read-out: GI
U-251 [7] = experiment: Cytotoxicity against human U251 cells at 10^-8 M after 48 hrs by SRB assay; details: U-251, 48 h, read-out: GI
SNB-75 = experiment: Cytotoxicity against human SNB75 cells at 10^-8 M after 48 hrs by SRB assay; details: SNB-75, 48 h, read-out: GI
NCI-H23 [8] = experiment: Cytotoxicity against human NCI-H23 cells at 10^-8 M after 48 hrs by SRB assay; details: NCI-H23, 48 h, read-out: GI
NCI-H226 [9] = experiment: Cytotoxicity against human NCI-H226 cells at 10^-8 M after 48 hrs by SRB assay; details: NCI-H226, 48 h, read-out: GI
HOP-92 [10] = experiment: Cytotoxicity against human HOP92 cells at 10^-8 M after 48 hrs by SRB assay; details: HOP-92, 48 h, read-out: GI
MCF7 = experiment: Cytotoxicity against human MCF7 cells at 10^-7 M after 48 hrs by SRB assay; details: MCF7, 48 h, read-out: GI
DU-145 = experiment: Cytotoxicity against human DU145 cells at 10^-7 M after 48 hrs by SRB assay; details: DU-145, 48 h, read-out: GI
PC-3 = experiment: Cytotoxicity against human PC3 cells at 10^-7 M after 48 hrs by SRB assay; details: PC-3, 48 h, read-out: GI
TK-10 [11] = experiment: Cytotoxicity against human TK10 cells at 10^-7 M after 48 hrs by SRB assay; details: TK-10, 48 h, read-out: GI
CAKI-1 = experiment: Cytotoxicity against human Caki1 cells at 10^-7 M after 48 hrs by SRB assay; details: CAKI-1, 48 h, read-out: GI
SK-OV-3 = experiment: Cytotoxicity against human SKOV3 cells at 10^-7 M after 48 hrs by SRB assay; details: SK-OV-3, 48 h, read-out: GI
OVCAR-8 = experiment: Cytotoxicity against human OVCAR8 cells at 10^-7 M after 48 hrs by SRB assay; details: OVCAR-8, 48 h, read-out: GI
M14 = experiment: Cytotoxicity against human M14 cells at 10^-7 M after 48 hrs by SRB assay; details: M14, 48 h, read-out: GI
SK-MEL-2 = experiment: Cytotoxicity against human SK-MEL-2 cells at 10^-7 M after 48 hrs by SRB assay; details: SK-MEL-2, 48 h, read-out: GI
LOX IMVI [12] = experiment: Cytotoxicity against human LOXIMVI cells at 10^-7 M after 48 hrs by SRB assay; details: read-out: GI
U-251 [13] = experiment: Cytotoxicity against human U251 cells at 10^-7 M after 48 hrs by SRB assay; details: U-251, 48 h, read-out: GI
SW-620 = experiment: Cytotoxicity against human SW620 cells at 10^-7 M after 48 hrs by SRB assay; details: SW-620, 48 h, read-out: GI
NCI-H23 [14] = experiment: Cytotoxicity against human NCI-H23 cells at 10^-7 M after 48 hrs by SRB assay; details: NCI-H23, 48 h, read-out: GI
NCI-H226 [15] = experiment: Cytotoxicity against human NCI-H226 cells at 10^-7 M after 48 hrs by SRB assay; details: NCI-H226, 48 h, read-out: GI
HOP-92 [16] = experiment: Cytotoxicity against human HOP92 cells at 10^-7 M after 48 hrs by SRB assay; details: HOP-92, 48 h, read-out: GI
[17] = Cytotoxicity against human EKVX cells at 10^-7 M after 48 hrs by SRB assay; details: read-out: GI
K562 [18] = experiment: Cytotoxicity against human K562 cells at 10^-7 M after 48 hrs by SRB assay; details: K562, 48 h, read-out: GI
HL-60(TB) = experiment: Cytotoxicity against human HL-60(TB) cells at 10^-7 M after 48 hrs by SRB assay; details: HL-60, 48 h, read-out: GI
In short: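 NCI 60-human-tumour-cell-line screen run over a 5-log dose range (100, 10, 1, 0.1 and 0.01 µM). Cells were exposed to drug for 48 h. Growth was estimated by sulforhodamine B protein staining. Values are percent growth inhibition at each concentration, relative to untreated control cells.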

CCRF-CEM = experiment: Cytotoxicity against human CCRF-CEM cells at 10^-7 M after 48 hrs by SRB assay; details: read-out: GI
[19] = Cytotoxicity against human UO31 cells at 10^-6 M after 48 hrs by SRB assay; details: UO-31, 48 h, read-out: GI
HCC 2998 = experiment: Cytotoxicity against human HCC2998 cells at 10^-6 M after 48 hrs by SRB assay; details: HCC 2998, 48 h, read-out: GI
K562 [20] = experiment: Cytotoxicity against human K562 cells at 10^-6 M after 48 hrs by SRB assay; details: K562, 48 h, read-out: GI
[21] = Cytotoxicity against human UO31 cells at 10^-5 M after 48 hrs by SRB assay; details: UO-31, 48 h, read-out: GI

With `C#CCN(Cc1nc2cc(C(F)(F)F)ccc2nc1-c1ccccc1)c1ccc(C)cc1` the inhibition of growth at 10 µM (Malme-3M) was 41%.
`CCN(Cc1nc2cc(C(F)(F)F)ccc2nc1-c1ccccc1)c1ccc(OC)c(OC)c1` showed an inhibition of growth at 0.1 µM (SR [1]) of less than 40%, an inhibition of growth at 1 µM (SR [2]) of less than 40% and an inhibition of growth at 0.01 µM (BT-549) of less than 40%. It also gave an inhibition of growth at 0.01 µM [3] of less than 40%, an inhibition of growth at 0.01 µM (NCI/ADR-RES) of less than 40% and an inhibition of growth at 0.01 µM (TK-10 [4]) of less than 40%. For the same compound, the inhibition of growth at 0.01 µM (RXF 393) was 22%, the inhibition of growth at 0.01 µM (SN12C) was less than 40% and the inhibition of growth at 0.01 µM (ACHN) was less than 40%. For the same compound, the inhibition of growth at 0.01 µM (IGROV-1) was less than 40%, the inhibition of growth at 0.01 µM (UACC-62) was less than 40% and the inhibition of growth at 0.01 µM [5] was 39%. It also gave an inhibition of growth at 0.01 µM (SK-MEL-28) of less than 40%, an inhibition of growth at 0.01 µM (LOX IMVI [6]) of less than 40% and an inhibition of growth at 0.01 µM (U-251 [7]) of less than 40%. The inhibition of growth at 0.01 µM (SNB-75) was less than 40%, the inhibition of growth at 0.01 µM (NCI-H23 [8]) was less than 40% and the inhibition of growth at 0.01 µM (NCI-H226 [9]) was less than 40%. The inhibition of growth at 0.01 µM (HOP-92 [10]) was less than 40%, the inhibition of growth at 0.1 µM (MCF7) was less than 40% and the inhibition of growth at 0.1 µM (DU-145) was less than 40%. It also gave an inhibition of growth at 0.1 µM (PC-3) of less than 40%, an inhibition of growth at 0.1 µM (TK-10 [11]) of less than 40% and an inhibition of growth at 0.1 µM (CAKI-1) of less than 40%. For the same compound, the inhibition of growth at 0.1 µM (SK-OV-3) was less than 40%, the inhibition of growth at 0.1 µM (OVCAR-8) was 25% and the inhibition of growth at 0.1 µM (M14) was less than 40%. The inhibition of growth at 0.1 µM (SK-MEL-2) was less than 40%, the inhibition of growth at 0.1 µM (LOX IMVI [12]) was less than 40% and the inhibition of growth at 0.1 µM (U-251 [13]) was less than 40%. The inhibition of growth at 0.1 µM (SW-620) was less than 40%, the inhibition of growth at 0.1 µM (NCI-H23 [14]) was less than 40% and the inhibition of growth at 0.1 µM (NCI-H226 [15]) was less than 40%. The inhibition of growth at 0.1 µM (HOP-92 [16]) was less than 40%, the inhibition of growth at 0.1 µM [17] was less than 40% and the inhibition of growth at 0.1 µM (K562 [18]) was less than 40%. It also gave an inhibition of growth at 0.1 µM (HL-60(TB)) of less than 40%, an inhibition of growth at 0.1 µM (CCRF-CEM) of less than 40% and an inhibition of growth at 1 µM [19] of less than 40%. For the same compound, the inhibition of growth at 1 µM (HCC 2998) was less than 40%, the inhibition of growth at 1 µM (K562 [20]) was less than 40% and the inhibition of growth at 10 µM [21] was less than 40%.
